Most compounds without a hit are left out; they make up all but 2% or so of the library.
NSD2 HMT inh – inhibitors of human histone methyltransferase NSD2 | inhibition, % at 12.5 µM | 0.54% of 310,000 active | NSD2 peptide methylation, AlphaScreen, 120 min | O96028; in the data active = inhibition above about 50%
SR-BI uptake up – SR-BI HDL lipid transfer activation. activation, % at 12.5 µM. CHO ldlA[mSR-BI] cells, DiI-HDL uptake fluorescence, 3 h; 100 = double the neutral-control signal. 0.096% of 320,000 active;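 active = mean replicate activation of at least 60% and every replicate at or above 60%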;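 note: 0% = median plate neutral-control signal and 100% = twice that signal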
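Test system: SR-BI-overexpressing, LDLR-lacking CHO cells. Measured by: DiI fluorescence, bottom read. Medium: Ham's F12 with 0.5% BSA, HEPES 25 mM, pH 7.4. Timing: 3 h uptake period with compound, 37 °C.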
XiGFP reactiv – reactivates the inactive X chromosome in mouse fibroblasts; XiGFP mouse fibroblasts, % GFP-positive cells imaging, 3 d; cells co-treated with 5-aza-dC sensitizer; scaled so ellipticine positive control = 100%; activation, % at 7.58 µM; 0.055% of 360,000 active; AID 743238;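 active = mean normalized replicate activation at least 10% and every replicate at or above 10%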;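 note: 0% = median of on-plate neutral control wells and 100% = ellipticine 6 µM median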
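System: XiGFP fibroblasts, SV40-immortalized. Medium: DMEM plus 5-aza-dC sensitizer. Doses: single point. Timing: 3 d treatment, 15 min room-temperature fixation. Control set: ellipticine 6 µM.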
SR-BI DiI inh – mouse SR-BI HDL lipid transfer inhibition. Q61009. ldlA[mSR-BI] CHO cells, DiI-HDL uptake fluorescence, 3 h. inhibition, % at 12.5 µM. 0.96% of 320,000 active. AID 488896;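 active = mean replicate inhibition of at least 70% and a set share of replicates each scoring 70 or more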;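 note: 0% = median of neutral control wells and 100% = median of positive control wells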
ARNT-TACC3 inh – ARNT/TACC3 interaction disruption. Q9Y6A5. AlphaScreen His-ARNT PAS-B/GST-TACC3 binding, luminescence; TACC3 fragment carries E629A point mutation. inhibition, % at 9.99 µM. 0.66% of 390,000 active;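 active = mean inhibition of replicates at least 50% and at least half of replicates each reaching 50%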;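 note: 0% = complete ARNT plus TACC3 wells and 100% = ARNT alone without TACC3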
sPLA2-III inh – Blocks human group III sPLA2 activity | AID 743126 | inhibition, % at 12.2 µM | QFRET BODIPY PC-A2 liposome hydrolysis, fluorescence | 0.56% of 370,000 active | Q9NZ20;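 active = inhibition above mean plus 3 SD of compounds lying within the high and low control bounds, cut at about 19% in these data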;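 note: 0% = median of test compound wells and 100% = no enzyme DMSO wells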
Alpha artifact – interferes with AlphaScreen signal, flagging NSD2 false positives | shares compounds with NSD2 HMT inh | AlphaScreen artifact counterscreen, preloaded methylated H4 peptide | AC35, µM (doses to about 10 µM), without a hit: at the highest dose activity change, negative = signal loss | 9.4% of 1,500 active; call rule not given here
* marks the source's active call; other numbers are inactive results; x = not tested or not shown.

SMILES	NSD2 HMT inh	SR-BI uptake up	XiGFP reactiv	SR-BI DiI inh	ARNT-TACC3 inh	sPLA2-III inh	Alpha artifact
O=C(NCC1CC1)c1ccc(-n2ccnc2)c2ccoc12	63*	x	0	x	x	8	-3%
COc1ccc(CNC(=O)C2CC(C)=C(C)CC2C(=O)O)cc1OC (configuration not stated)	0	10	0	-10	-17	1	x
CCc1ccccc1NC(=O)c1cc(S(=O)(=O)N(C)C)ccc1N1CCCC1	-1	-10	0	10	-1	4	x
CCOC(=O)CNC(=O)N1CCC(CCC(=O)N(C)Cc2ccccc2)CC1	65*	-11	0	11	-5	15	4%
O=C(COc1ccccc1)N/N=C/c1sc(=O)n(Cc2cccc(C(=O)O)c2)c1Cl	62*	-16	0	16	3	-20	-3%
COc1cc(NCCCNC(C)C)c2nccc(C)c2c1	107*	-4	0	4	77*	2	-4%
COc1ccc2c(c1)Cc1sc(NC(=O)c3ccccc3)nc1-2	128*	-35	x	35	4	-14	-5%
COC(=O)c1c(SCC(=O)Nc2ccc(C)c(C)c2)nc(=O)[nH]c1C	116*	3	0	-3	-11	3	-3%
Nc1nc(SCC(=O)N2CCc3ccccc3C2)[nH]c(=O)c1-c1ccccc1	x	-4	x	4	4	-6	x
CCN(CC)CCCN=C(C)C1=C(O)c2ccccc2C1=O	66*	x	0	x	x	9	-1%
Cc1cccc(NC(=O)N2CCCC2C(=O)NCc2ccccc2)c1 (configuration not stated)	-1	1	0	-1	-13	3	x
CCn1c2ccccc2c2nnc(SCC(=O)Nc3c(C)n(C)n(-c4ccccc4)c3=O)nc21	2	-14	x	14	-9	15	x
CCC1CC(CSc2ncn[nH]2)OC1=O (configuration not stated)	56*	-5	x	5	0	11	-2%
Nc1ccc(C(=O)OCC(=O)N2CCOCC2)cc1[N+](=O)[O-]	-2	12	0	-12	-1	-2	x
CC(=O)NC(c1ccc(C)cc1)c1cc([N+](=O)[O-])c2cccnc2c1O (configuration not stated)	2	17	0	-17	x	6	x
O=S(=O)(O)c1cccc2c(N=Nc3ccc(O)c4ncccc34)cccc12	66*	-26	x	26	73*	x	-13%
O=C(Nc1ccc(N2CCOCC2)cc1)c1cc(-c2ccncc2)nc2ccccc12	2	-62	0	62	-7	-8	x
Cc1nc2c(-c3ccc(F)cc3)c(C)nn2c(C)c1CCC(=O)NC(C)CCc1ccco1 (configuration not stated)	x	-63	0	63	3	-28	x
C#CCSc1nnc(-c2cccc3ccccc23)o1	-4	-12	x	12	36	-4	x
COc1ccccc1OCC(=O)Nc1ccc(S(=O)(=O)N2CCCC2)cc1	69*	x	0	x	-2	-2	-2%
C[C@@H](NC(=O)C[C@H]1CC[C@@H]2[C@H](COC[C@@H](O)CN2C(=O)Nc2ccccc2)O1)c1ccccc1	x	x	1	x	-1	x	x
O=[N+]([O-])c1ccc(Sc2cccc[n+]2[O-])c2nonc12	129*	-38	59*	38	62*	-1	7.8µM*
CCOC(=O)C1=C(COC(=O)COc2ccc(OCC)cc2)NC(=O)NC1C (configuration not stated)	-3	35	0	-35	-1	3	x
O=C(COC(=O)c1nsc(Cl)c1Cl)NC1CCCC1	-5	1	0	-1	-3	4	x
O=C1CC(N2CCOCC2)=NN1c1ccc([N+](=O)[O-])cc1	110*	x	0	x	17	-1	0%
CO[C@@H]1CN(C)C(=O)c2cc(NC(=O)Nc3ccc(Cl)cc3)ccc2OC[C@H](C)NC[C@H]1C	x	x	0	x	-1	2	x
